pIC50: −log10 of the molar value. Active and inactive are the calls of the source. The rule behind the calls is not given here.
Legend:
[1] = Inhibition of alpha chymotrypsin using N-benzoyl-L-tyrosine ethyl ester as substrate at 60 ug/mL after 5 mins by colorimetry
In short: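 α-Chymotrypsin, 1 U, 25 °C, in a 10 mm quartz cuvette, 200 μL final; inhibitor from DMSO (typically 1 mM stock, 10 μL) or DMSO alone. Absorbance read at 256 nm after 5 min incubation; tested up to 60 μg/mL.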

[2] = target: T1, Carboxypeptidase B2 (Homo sapiens) (UniProt Q96IY4); assay: Inhibition of carboxypeptidase U at 60 ug/mL
T1 sequence (whole entry): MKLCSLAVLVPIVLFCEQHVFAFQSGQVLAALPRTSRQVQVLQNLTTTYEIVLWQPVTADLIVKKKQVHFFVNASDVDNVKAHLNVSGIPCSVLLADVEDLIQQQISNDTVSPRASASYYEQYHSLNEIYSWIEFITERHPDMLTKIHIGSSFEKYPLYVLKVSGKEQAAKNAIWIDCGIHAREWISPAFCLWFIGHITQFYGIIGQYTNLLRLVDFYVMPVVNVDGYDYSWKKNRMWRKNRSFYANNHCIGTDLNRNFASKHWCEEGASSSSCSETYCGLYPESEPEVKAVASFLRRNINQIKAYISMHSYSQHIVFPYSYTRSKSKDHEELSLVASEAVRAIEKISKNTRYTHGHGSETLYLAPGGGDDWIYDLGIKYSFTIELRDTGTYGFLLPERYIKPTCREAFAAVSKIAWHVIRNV
In short: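 CPU (activated TAFI) assayed with a commercial TAFIa kit per manufacturer's instructions, run like the CPA/chymotrypsin assays; compounds tested up to 60 μg/mL.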

[3] = target: T2, Carboxypeptidase A1 (Bos taurus) (UniProt P00730); assay: Inhibition of bovine pancreas carboxypeptidase A using N-(4-methoxyphenylazoformyl)-phenylalanine as substrate at 30 uM after 5 mins by colorimetry
T2 sequence (whole entry): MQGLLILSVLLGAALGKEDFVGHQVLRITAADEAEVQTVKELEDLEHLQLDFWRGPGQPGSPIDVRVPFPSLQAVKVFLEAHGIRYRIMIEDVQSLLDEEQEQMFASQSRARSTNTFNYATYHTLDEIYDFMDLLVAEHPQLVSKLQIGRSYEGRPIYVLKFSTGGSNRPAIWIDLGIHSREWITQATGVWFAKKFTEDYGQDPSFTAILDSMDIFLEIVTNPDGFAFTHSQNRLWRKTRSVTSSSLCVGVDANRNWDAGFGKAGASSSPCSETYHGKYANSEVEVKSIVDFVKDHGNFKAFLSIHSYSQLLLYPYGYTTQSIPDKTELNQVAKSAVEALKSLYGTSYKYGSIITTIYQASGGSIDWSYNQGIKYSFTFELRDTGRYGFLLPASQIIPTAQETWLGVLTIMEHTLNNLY

Carboxypeptidase A1 = target: T3, Carboxypeptidase A1 (Bos taurus, UniProt P00730); assay: Inhibition of bovine pancreas carboxypeptidase A using N-(4-methoxyphenylazoformyl)-phenylalanine as substrate after 5 mins by colorimetry
T3 sequence (P00730 whole entry): T2 sequence (whole entry)
In short: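 Bovine pancreas CPA, 1 U, 25 °C, 200 μL final; inhibitor added from DMSO (typically 1 mM stock, 10 μL) or DMSO alone. Absorbance at 350 nm after 5 min. Curves fitted to %inhibition=[…].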

[4] = Solubility of the compound; assay type: physicochemical

Row | inhibition [1] | inhibition [2] | inhibition [3] | pIC50 (Carboxypeptidase A1) | solubility [4] | SMILES
1 | inactive | inactive | inactive |  |  | CC[C@H](C)[C@@H]1NC(=O)[C@H](N)CCCCNC(=O)[C@H](Cc2ccccc2)NC1=O
2 | inactive | inactive |  | 6.60 |  | CC[C@H](C)[C@@H]1NC(=O)[C@H](NC(=O)N[C@@H](Cc2ccccc2)C(=O)O)CCCCNC(=O)[C@H](Cc2ccccc2)NC1=O [NAMALIDE]
3 |  |  | inactive |  | Insoluble | CC[C@@H](C)[C@@H]1NC(=O)[C@H](NC(=O)N[C@@H](Cc2ccccc2)C(=O)O)CCCCNC(=O)[C@H](Cc2ccccc2)NC1=O
4 | inactive | inactive |  | 5.35 |  | CC[C@H](C)[C@H](NC(=O)[C@@H](CCCCN)NC(=O)N[C@@H](Cc1ccccc1)C(=O)O)C(=O)N[C@@H](Cc1ccccc1)C(N)=O
5 |  |  | inactive |  |  | CC[C@H](C)[C@@H]1NC(=O)[C@H](NC(=O)N[C@@H](Cc2ccccc2)C(=O)O)CCCCNC(=O)[C@H](Cc2ccccc2)NC(=O)[C@H]([C@@H](C)CC)NC(=O)[C@H](NC(=O)N[C@@H](Cc2ccccc2)C(=O)O)CCCCNC(=O)[C@H](Cc2ccccc2)NC1=O
6 | inactive | inactive | inactive |  |  | CC[C@H](C)[C@@H]1NC(=O)[C@@H](NC(=O)N[C@@H](Cc2ccccc2)C(=O)O)CCCCNC(=O)[C@H](Cc2ccccc2)NC1=O

Source: ChEMBL document CHEMBL1955723, “Discovery and synthesis of namalide reveals a new anabaenopeptin scaffold and peptidase inhibitor” (J Med Chem, 2012)
